Measured values: ChEMBL document CHEMBL4673285, “Design, Synthesis, and Biological Evaluation of Linear Aliphatic Amine-Linked Triaryl Derivatives as Potent Small-Molecule Inhibitors of the Programmed Cell Death-1/Programmed Cell Death-Ligand 1 Interaction with Promising Antitumor Effects In Vivo” (J Med Chem, 2020)
Each block holds one molecule with its values, some of them ahead of it. Activity calls are given as the source filed them. The calls are words filed in the database; no cut-off is given here.

Tests used:
[1] = target: Programmed cell death protein 1/Programmed cell death 1 ligand 1 (Homo sapiens, UniProt Q9NZQ7); assay: Inhibition of PD1-Tag2/PD-L1-Tag1 (unknown origin) protein-protein interaction preincubated for 15 mins followed by addition of anti-Tag1-Eu3+ and anti-Tag2-XL665 measured after 2.5 hrs by HTRF assay; assay type: protein-complex assay
Programmed cell death protein 1/Programmed cell death 1 ligand 1, sequence (Q15116 whole entry): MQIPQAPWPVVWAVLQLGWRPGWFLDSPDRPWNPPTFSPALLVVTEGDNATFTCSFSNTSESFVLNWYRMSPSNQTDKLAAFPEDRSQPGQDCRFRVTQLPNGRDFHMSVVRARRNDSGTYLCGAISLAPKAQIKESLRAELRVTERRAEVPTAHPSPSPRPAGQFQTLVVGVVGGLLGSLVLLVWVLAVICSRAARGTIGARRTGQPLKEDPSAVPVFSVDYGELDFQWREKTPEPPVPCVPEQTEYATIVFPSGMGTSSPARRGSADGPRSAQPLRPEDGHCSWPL
Programmed cell death protein 1/Programmed cell death 1 ligand 1, sequence (Q9NZQ7 whole entry): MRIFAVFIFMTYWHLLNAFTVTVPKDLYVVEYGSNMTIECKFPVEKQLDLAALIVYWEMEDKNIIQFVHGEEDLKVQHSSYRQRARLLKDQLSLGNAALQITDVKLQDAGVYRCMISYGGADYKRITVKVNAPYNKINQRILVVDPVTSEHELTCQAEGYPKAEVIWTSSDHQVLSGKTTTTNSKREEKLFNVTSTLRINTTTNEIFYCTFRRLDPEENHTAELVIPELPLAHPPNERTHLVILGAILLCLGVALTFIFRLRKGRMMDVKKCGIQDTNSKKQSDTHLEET
Procedure, shortened: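 Commercial HTRF kit. Compound incubated with PD-L1-Tag1 and PD1-Tag2 at rt for 15 min, then anti-Tag1-Eu³⁺/anti-Tag2-XL665 conjugate mix added and incubated 2.5 h at rt.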

[2] = tested on: Raji; assay: Cytotoxicity against human Raji cells assessed as reduction in cell viability at 100 uM incubated for 24 hrs by Cell-titer glo Luminescent assay; assay type: cell-based
Procedure, shortened: (§1)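 Cells (Raji, RAW 264.7 or donor PBMCs) plated at 1 × 10⁴ per well in medium with 10% FBS. Treated for 24 h at 37 °C, 5% CO₂ with 100, 50, 25, 12.5, 6.25 or 3.125 μM compound, or buffer containing 0.2% DMSO. Viability read by CellTiter-Glo luminescence; killing rate = (1 − RLU compound/RLU control) × 100%; triplicate, mean ± SEM.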

[3] = tested on: RAW264.7; assay: Cytotoxicity against mouse RAW264.7 cells assessed as reduction in cell viability at 3.125 to 100 uM incubated for 24 hrs by Cell-titer glo Luminescent assay; assay type: cell-based; conditions: raw264.7, 24 h, dose 3.125-100 µM; procedure, shortened: as §1
[4] = Cytotoxicity against human PBMC cells assessed as reduction in cell viability at 6.3 uM incubated for 24 hrs by Cell-titer glo Luminescent assay; assay type: cell-based; procedure, shortened: as §1
[5] = Cytotoxicity against human PBMC cells assessed as reduction in cell viability up to 100 uM incubated for 24 hrs by Cell-titer glo Luminescent assay; assay type: cell-based; procedure, shortened: as §1
[6] = target: T1, Programmed cell death 1 ligand 1 (Homo sapiens, UniProt Q9NZQ7); assay: Inhibition of human PD-L1 cocultured in PBMC cells assessed as inhibition of PD1/PDL1 interaction mediated increase in IFN-gamma secretion at 1 uM incubated for 72 hrs by ELISA relative to control; assay type: cell-based
T1 sequence (Q9NZQ7 whole entry): as above
Procedure, shortened: (§2)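 Healthy-donor PBMCs, 1 × 10⁵ per well in RPMI 1640 with 10% FBS, stimulated with anti-CD3/anti-CD28 (1:1, 0.8 μg/mL final) plus PD-L1/Fc at 10 μg/mL final. Compound added at 0.1 or 1 μM final and cocultured 72 h at 37 °C, 5% CO₂. Supernatant IFN-γ measured by ELISA; quadruplicate, mean ± SEM.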

[7] = target: T1, Programmed cell death 1 ligand 1; assay: Inhibition of human PD-L1 cocultured in PBMC cells assessed as inhibition of PD1/PDL1 interaction mediated increase in IFN-gamma secretion at 0.1 uM incubated for 72 hrs by ELISA; assay type: cell-based; procedure, shortened: as §2
[8] = target: T1, Programmed cell death 1 ligand 1; assay: Binding affinity to human PD-L1 expressed in CHOK1 cells assessed as inhibition of PD1/PDL1 protein-protein interaction at 500 nM incubated for 30 mins by flow cytometry analysis relative to control; assay type: cell-based; conditions: CHO-K1
Procedure, shortened: (§3)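 CHO-K1-hPD-L1 cells, 5 × 10⁵ per tube in PBS with 2% FBS, incubated with hPD-1/Fc (10 μg/mL final) at 4 °C for 30 min. Compound added at 500 nM final and incubated a further 30 min at 4 °C, then stained with APC anti-human IgG Fc. Percentage of hPD-1-bound cells read by flow cytometry. Blocking efficacy calculated against a no-inhibitor positive control and parental CHO-K1 negative control.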

[9] = target: T1, Programmed cell death 1 ligand 1; assay: Binding affinity to human PD-L1 expressed in CHOK1 cells assessed as inhibition of PD1/PDL1 protein-protein interaction at 500 nM incubated for 30 mins by flow cytometry analysis; assay type: cell-based; conditions: CHO-K1; procedure, shortened: as §3
[10] = target: T1, Programmed cell death 1 ligand 1; assay: Binding affinity to biotinylated human AVI-PD-L1 by biolayer interferometry
Procedure, shortened: (§4)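 Biotinylated human PD-L1/AVI at 10 μg/mL loaded on streptavidin biosensors for 300 s, then baselined. Association with compound at 20 to 0.3125 nM plus 0 nM for 180 s, then dissociation in buffer for 300 s. Data globally fitted to a 1:1 model to give ka and kdis; apparent affinity taken as their ratio.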

[11] = target: T1, Programmed cell death 1 ligand 1; assay: Binding affinity to biotinylated human AVI-PD-L1 assessed as association constant by biolayer interferometry; procedure, shortened: as §4
[12] = target: T1, Programmed cell death 1 ligand 1; assay: Binding affinity to biotinylated human AVI-PD-L1 assessed as dissociation rate constant by biolayer interferometry
[13] = target: T1, Programmed cell death 1 ligand 1; assay: Inhibition of human PD-L1 cocultured in PBMC cells assessed as inhibition of PD1/PDL1 interaction mediated increase in IFN-gamma secretion at 1 uM incubated for 72 hrs by ELISA; assay type: cell-based; procedure, shortened: as §2
[14] = target: T2, Lymphocyte activation gene 3 protein (Homo sapiens) (UniProt P18627); assay: Binding affinity to human Fc-tagged LAG3 at 500 nM measured after 600 sec by biolayer interferometry
T2 sequence (whole entry): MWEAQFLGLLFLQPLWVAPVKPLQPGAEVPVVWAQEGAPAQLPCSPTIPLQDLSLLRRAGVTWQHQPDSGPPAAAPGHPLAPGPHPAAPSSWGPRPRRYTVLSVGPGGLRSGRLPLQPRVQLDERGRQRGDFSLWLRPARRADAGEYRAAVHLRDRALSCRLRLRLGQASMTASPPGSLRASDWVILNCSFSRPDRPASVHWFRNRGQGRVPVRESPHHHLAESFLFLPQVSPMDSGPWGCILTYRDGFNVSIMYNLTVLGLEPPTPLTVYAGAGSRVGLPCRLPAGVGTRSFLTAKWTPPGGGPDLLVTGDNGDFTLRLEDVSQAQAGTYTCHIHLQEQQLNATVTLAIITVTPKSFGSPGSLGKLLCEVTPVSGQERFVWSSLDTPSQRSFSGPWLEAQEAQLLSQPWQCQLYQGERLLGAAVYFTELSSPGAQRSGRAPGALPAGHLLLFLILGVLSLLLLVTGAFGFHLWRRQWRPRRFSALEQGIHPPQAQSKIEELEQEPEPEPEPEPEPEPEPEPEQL

[15] = target: CD27 antigen (Homo sapiens) (UniProt P26842); assay: Binding affinity to human Fc-tagged CD27 at 500 nM measured after 600 sec by biolayer interferometry
CD27 antigen (Homo sapiens), sequence (P26842 whole entry): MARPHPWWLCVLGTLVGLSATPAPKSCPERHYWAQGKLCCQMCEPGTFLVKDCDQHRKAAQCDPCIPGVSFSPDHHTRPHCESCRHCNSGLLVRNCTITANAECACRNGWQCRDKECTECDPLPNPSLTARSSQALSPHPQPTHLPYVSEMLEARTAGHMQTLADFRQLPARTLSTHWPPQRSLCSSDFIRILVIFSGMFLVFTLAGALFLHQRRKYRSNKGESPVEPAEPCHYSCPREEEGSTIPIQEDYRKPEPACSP

[16] = target: Hepatitis A virus cellular receptor 2 (Homo sapiens) (UniProt Q8TDQ0); assay: Binding affinity to human Fc-tagged TIM3 at 500 nM measured after 600 sec by biolayer interferometry
Hepatitis A virus cellular receptor 2 (Homo sapiens), sequence (Q8TDQ0 whole entry): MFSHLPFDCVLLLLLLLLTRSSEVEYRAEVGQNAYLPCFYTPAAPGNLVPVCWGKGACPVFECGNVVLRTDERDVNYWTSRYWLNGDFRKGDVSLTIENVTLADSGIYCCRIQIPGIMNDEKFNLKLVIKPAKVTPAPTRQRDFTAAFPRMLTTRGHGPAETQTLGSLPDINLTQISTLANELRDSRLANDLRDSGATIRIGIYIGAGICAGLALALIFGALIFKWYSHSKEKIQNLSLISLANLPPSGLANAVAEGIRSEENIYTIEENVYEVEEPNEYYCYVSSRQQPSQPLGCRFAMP

[17] = target: Leukocyte surface antigen CD47 (Homo sapiens) (UniProt Q08722); assay: Binding affinity to human Fc-tagged CD47 at 500 nM measured after 600 sec by biolayer interferometry
Leukocyte surface antigen CD47 (Homo sapiens), sequence (Q08722 whole entry): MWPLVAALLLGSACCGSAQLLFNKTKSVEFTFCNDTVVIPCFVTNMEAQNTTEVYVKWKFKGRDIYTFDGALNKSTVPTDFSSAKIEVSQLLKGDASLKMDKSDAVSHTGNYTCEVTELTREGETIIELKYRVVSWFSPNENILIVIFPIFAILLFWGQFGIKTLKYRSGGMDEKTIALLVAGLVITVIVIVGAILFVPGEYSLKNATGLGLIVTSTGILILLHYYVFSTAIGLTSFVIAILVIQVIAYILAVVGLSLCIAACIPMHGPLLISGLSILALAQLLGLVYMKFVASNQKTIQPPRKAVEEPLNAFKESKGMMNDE

[18] = target: T3, Programmed cell death 1 ligand 2 (Homo sapiens) (UniProt Q9BQ51); assay: Binding affinity to human Fc-tagged PDL2 at 500 nM measured after 600 sec by biolayer interferometry
T3 sequence (whole entry): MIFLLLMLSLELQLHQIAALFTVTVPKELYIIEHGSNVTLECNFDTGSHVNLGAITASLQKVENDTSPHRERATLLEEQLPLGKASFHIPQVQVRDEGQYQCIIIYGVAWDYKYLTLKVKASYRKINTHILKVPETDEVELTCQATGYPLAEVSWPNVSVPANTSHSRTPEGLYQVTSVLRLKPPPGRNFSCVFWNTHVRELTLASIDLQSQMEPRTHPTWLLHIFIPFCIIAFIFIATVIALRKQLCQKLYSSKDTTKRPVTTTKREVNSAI

[19] = target: T1, Programmed cell death 1 ligand 1; assay: Binding affinity to human Fc-tagged PDL1 at 500 nM measured after 600 sec by biolayer interferometry
[20] = target: Programmed cell death protein 1 (Homo sapiens) (UniProt Q15116); assay: Binding affinity to human Fc-tagged PD1 at 500 nM measured after 600 sec by biolayer interferometry
Programmed cell death protein 1 (Homo sapiens), sequence (Q15116 whole entry): as the sequence (Q15116 whole entry) above

SMILES: Cc1cc(CN[C@H](CCO)C(=O)O)c(OCc2cncc(C#N)c2)cc1NCc1cccc(-c2ccccc2)c1C
IC50 [1]: 36 nM

SMILES: N#Cc1cncc(COc2cc(NCc3cccc(-c4ccccc4)c3Br)ccc2CN[C@H](CO)C(=O)O)c1
IC50 [1]: 206 nM

SMILES: Cc1cc(NCc2cccc(-c3ccccc3)c2C)cc(OCc2cccc(C#N)c2)c1CN[C@H](CO)C(=O)O
IC50 [1]: 363 nM

SMILES: Cc1c(CNc2cc(OCc3cncc(C#N)c3)c(CN[C@H](CO)C(=O)O)cc2Cl)cccc1-c1ccc2c(c1)OCCO2
IC50 [1]: 131 nM

SMILES: Cc1c(CNc2ccc(CN[C@H](CO)C(=O)O)c(OCc3cncc(C#N)c3)c2)cccc1-c1ccccc1
Activity [2]: Non-Toxic
Activity [3]: Non-Toxic
Activity [4]: Non-Toxic
Activity [5]: Non-Toxic
inhibition [6]: 42.5%
inhibition [7]: inactive
Efficacy [8]: 95.9%
Activity [9]: Active
Dissociation constant (KD) [10]: 2.96 10^-10M
association rate constant (kon) [11]: 8.49 10^5/M/s
koff [12]: 2.51 10^-4/s

SMILES: N#Cc1cccc(COc2cc(NCc3cccc(-c4ccccc4)c3Br)ccc2CN[C@H](CO)C(=O)O)c1
IC50 [1]: 637 nM

SMILES: COc1cc(NCc2cccc(-c3ccccc3)c2C)c(Cl)cc1CN[C@H](CO)C(=O)O
Activity [3]: Non-Toxic
Activity [4]: Non-Toxic
Activity [5]: Non-Toxic
inhibition [6]: 40.9%
inhibition [7]: inactive
Efficacy [8]: 98.6%
Activity [9]: Active
Dissociation constant (KD) [10]: 5.15 10^-10M
association rate constant (kon) [11]: 1.29 10^6/M/s
koff [12]: 6.64 10^-4/s

SMILES: Cc1c(CNc2cc(OCc3cncc(C#N)c3)c(CN[C@H](CO)C(=O)O)cc2Cl)cccc1-c1ccccc1
IC50 [1]: 26 nM

SMILES: Cc1cc(CN[C@H](CO)C(=O)O)c(OCc2cncc(C#N)c2)cc1NCc1cccc(-c2ccccc2)c1Br
IC50 [1]: 31 nM

SMILES: Cc1c(CN(C)c2ccc(CN[C@H](CO)C(=O)O)c(OCc3cccc(C#N)c3)c2)cccc1-c1ccccc1
IC50 [1]: > 100000 nM

SMILES: Cc1cc(CN[C@H](CO)C(=O)O)c(OCc2cncc(C#N)c2)cc1NCc1cccc(-c2ccc3c(c2)OCCO3)c1C
IC50 [1]: 44 nM

SMILES: Cc1cc(CN[C@@H](CO)C(=O)O)c(OCc2cncc(C#N)c2)cc1NCc1cccc(-c2ccccc2)c1C
IC50 [1]: 23 nM

SMILES: COc1cc(NCc2cccc(-c3ccccc3)c2C)c(C)cc1CN[C@H](CO)C(=O)O
IC50 [1]: 253 nM

SMILES: Cc1cc(NCc2cccc(-c3ccccc3)c2C)cc(OCc2cncc(C#N)c2)c1CN[C@H](CO)C(=O)O
IC50 [1]: 436 nM

SMILES: Cc1cc(CN2C[C@@H](O)CC2=O)c(OCc2cncc(C#N)c2)cc1NCc1cccc(-c2ccccc2)c1C
IC50 [1]: 1330 nM

Activity [14]: inactive
Activity [15]: inactive
Activity [16]: inactive
Activity [17]: inactive
SMILES: Cc1c(CNc2ccc(CN[C@H](CO)C(=O)O)c(OCc3cccc(C#N)c3)c2)cccc1-c1ccccc1
inhibition [13]: inactive
Activity [2]: Non-Toxic
Activity [3]: Non-Toxic
Activity [4]: Non-Toxic
Activity [5]: Non-Toxic
inhibition [7]: inactive
Efficacy [8]: 96.1%
Activity [9]: Active
Dissociation constant (KD) [10]: 1.81 10^-9M
association rate constant (kon) [11]: 6.51 10^5/M/s
Activity [18]: inactive
Activity [19]: Active
Activity [20]: inactive
koff [12]: 1.18 10^-3/s

SMILES: Cc1cc(CN[C@H](CO)C(=O)O)c(OCc2ccccc2)cc1NCc1cccc(-c2ccccc2)c1C
IC50 [1]: 2580 nM
